Data published in PubChem BioAssay AID449763 (Sanford-Burnham Center for Chemical Genomics, 2010).
The whole screen tested about 330,000 compounds, of which about 1,100 (0.33%) were called active.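 How the source made its calls: active means at 10 µM dose, activation of 40% or more, normalized to positive control; inactive means the rest.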 The entries come from a sample that favours actives as a whole.

assay: PERK-eIF2a-CHOP pathway stimulators – cell-based, CHO-CHOP luciferase reporter, luminescence, uHTS, primary screen (AID 449763); settings: UPR activation, at 10 µM, active compounds read high, percent of tunicamycin response over DMSO baseline;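 further: 100% = tunicamycin at 10 µg/mL and 0% = DMSO alone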
Procedure, shortened: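 Material: CHO-CHOP cells, stable luciferase reporter of PERK-eIF2a-CHOP signalling; quantity: 500 reporter cells seeded per well; buffer or medium: F12 medium containing 10% fetal bovine serum; compound: one dose, 10 µM in 0.5% DMSO; incubation: 6 h compound treatment, 37 °C; measured by: Steady-Glo luciferase luminescence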

activation, active:
COc1cccc2sc(Nc3nc(C)c(C(C)=O)s3)nc12 309%
CCOC(=O)c1sc(NC(=O)CCN2CCOCC2)c(C(=O)OCC)c1C 43.2%
COc1ccc(-c2cc(C(F)(F)F)nc(S(C)(=O)=O)n2)cc1OC 106%
O=C(/C=C/c1ccc([N+](=O)[O-])o1)NNC(=O)c1ccc(F)cc1 129%
COc1ccc(OC)c(Nc2nc(-c3ccc(O)c(O)c3)cs2)c1 74.3%
CSc1nnc(NC(=O)c2nc(S(=O)(=O)Cc3ccc(C)cc3)ncc2Cl)s1 72.6%
CSc1nc(-c2ccccc2)nc(C(Cl)Cl)n1 46.2%
S=C1SCN(CCN2CCOCC2)CN1Cc1ccccc1 129%
O=C(N/N=C\c1cc2c(cc1Cl)OCO2)c1ccc(Br)s1 51.5%
CCOc1ccc2nc(Cl)c(C3CC(c4ccccc4)=NN3C(=O)c3cccs3)cc2c1 (stereo not given) 85.3%
Nc1nc(CC(=O)CSc2ccc(Cl)cc2)nc(Nc2ccc(F)cc2)n1 42.4%

activation, inactive:
CC1=C(C(N)=O)C(c2ccc(Br)cc2)n2ncnc2N1 (stereo not given) -1.48%
O=C(NCCCn1ccnc1)C(=O)c1cn(CC(=O)N2CCCCCC2)c2ccccc12 1.32%
CN(CC(=O)NC1CCN(Cc2ccccc2)CC1)S(=O)(=O)c1ccc(Cl)s1 -1.76%
CC1CCCCC1NC(=O)CSc1nnc(-c2ccncc2)n1CCCN(C)C (stereo not given) -1.77%
CC1CCCC(C)N1C(=O)COC(=O)COc1ccccc1C#N (stereo not given) -1.4%
CCc1ccc(CNC(=O)C2CCCN(c3nc4ccccc4o3)C2)cc1 (stereo not given) -2.13%
Cc1ccc(CCCOC(=O)C[N+]2(C)CCCC2)cc1 1.65%
CN1CCNC(=O)C1CC(=O)N1CC=C(c2ccc(F)cc2)CC1 (stereo not given) -1.29%
COc1ccccc1CNS(=O)(=O)c1cc2c3c(c1)CCC(=O)N3CCC2 2.93%
CC1(C(=O)N/N=C/c2cc3c(cc2Br)OCO3)CC1(Br)Br (stereo not given) 1.01%
Cc1cccc(C)c1NC(=O)C(c1ccccc1)N1CC(=O)Nc2ccccc21 (stereo not given) -0.493%
Cc1cc(C)nc(SCC(=O)N(C)C)n1 -0.00178%
O=C1C=C(c2cccc(Cl)c2)C[C@@H](c2ccc(F)cc2)C1 -0.428%
CCN(CC)C(=O)Cn1cc(S(=O)(=O)CC(=O)NCc2ccc3c(c2)OCO3)c2ccccc21 -0.829%
COC(=O)C1CCN(C(=O)COC(=O)c2cc(S(=O)(=O)N3CCOCC3)ccc2C)CC1 0.025%
Cc1onc(C(=O)NCc2ccc(F)cc2)c1[N+](=O)[O-] -0.611%
COc1ccc(OC)c(-c2csc(NC(=O)COC(=O)C3CC3)n2)c1 1.31%
CCCCOc1ccc(N(CC(=O)NCC2CCCO2)C(=O)CCC(=O)Nc2cc(C)ccn2)cc1 (stereo not given) -1.23%
CC(=O)Nc1ccc(Nc2nc3c(S(=O)(=O)c4ccc(C)c(C)c4)nnn3c3ccccc23)cc1 0.65%
CCOc1ccc(C(C)C)cc1S(=O)(=O)n1nc(C)cc1C -3.09%
O=C1Nc2cc(Cl)c(Cl)cc2N(O)N1c1ccccc1Cl 0.176%
O=C(NCc1ccco1)c1sc2cccc(F)c2c1Cl 2.12%
COCc1ccc(C(=O)N2CCc3c([nH]c4ccccc34)C2c2ccccn2)s1 (stereo not given) -0.769%
CCC(=O)Nc1sc(C(=O)Nc2ccccc2)c(C)c1C(=O)OC -0.316%
CCOC(=O)c1c(NC(=O)CCCN2CCOCC2)sc2c1CC(C)(C)OC2 -2.37%
CCN(C(=O)COC(=O)/C=C/c1nc2ccccc2s1)C1CCS(=O)(=O)C1 (stereo not given) 0.0282%
O=C(CSc1nc(=O)n2ccccc2n1)Nc1ccc2c(c1)OCCO2 0.903%
CC(=O)Nc1ccc(Nc2ncnc3c2nnn3Cc2ccccc2Cl)cc1 -0.872%
Cc1ccc(C(C[N+](=O)[O-])c2c(C)cc3ccccn23)cc1 (stereo not given) -0.989%
CCc1ccc(N(C(=O)c2csnn2)C(C(=O)NC2CCCCC2)c2ccncc2)cc1 (stereo not given) -1.98%
O=C(NCCCCO)C(F)(F)C(F)(F)C(F)(F)C(=O)NCCCCO 2.68%
COc1ccc(N=C2SC(C(=O)Nc3ccc(F)cc3)CC(=O)N2C)cc1 (stereo not given) -0.141%
CCCCCCC(=O)N(O)C1CC(=O)N(c2ccccc2)C1=O (stereo not given) 1.5%
Cc1nc2sc3c(c2c(=O)n1NC(=O)CCl)CCCC3 1.06%
NC(=O)CC[C@@H]1NC(=O)[C@@H]2CCCN2C(=O)c2cc([N+](=O)[O-])cc(F)c2NCCC[C@@H](C(N)=O)NC1=O -0.0942%
O=C(Cc1ccccc1)NC(=S)Nc1ccc(N2CCCCC2)cc1 0.603%
COc1ccc(OC)c(-c2csc(NC(=O)C3=NNC(=O)CC3)n2)c1 -1.74%
COc1ccc(-c2cc(-c3ccc(N)cc3)nc(N)c2C#N)cc1OC -0.472%
CCOc1ccc(N2C(=O)CC(N(CCc3ccc(OC)c(OC)c3)C(=S)Nc3ccccc3)C2=O)cc1 (stereo not given) 1.65%
COc1ccc(S(=O)(=O)N2CCOCC2)cc1NC(=O)CSc1ncnc2ccccc12 -1.54%
CC1=CC(C)(C)Nc2ccc(OC(=O)C(Cc3ccccc3)N3C(=O)C4CCCCC4C3=O)cc21 (stereo not given) -1.34%
O=C(/C=C/Sc1ncn[nH]1)c1ccc(Cl)cc1 -3.23%
COc1ccc(C(=O)NC2CC(C)(C)NC(C)(C)C2)cc1OC 0.193%
COC(=O)c1ccc(C(=O)NC2CC(C)(C)Cc3c2cnn3-c2ccc(F)cc2)nc1 (stereo not given) 0.891%
CC1=CC(C)(C)NC(=S)N1c1ccccc1 0.0762%
COc1cccc(-n2c(SCC(=O)NC3CCCCC3)nc3n[nH]c(C)c3c2=N)c1 -0.882%
COc1ccc(/C=N/N=C2/C(=O)Nc3ccccc32)cc1O 10.4%
O=S(=O)(Nc1nccs1)c1ccc2c(c1)OCCO2 -1.47%
CCN(C(=O)CSc1ncnc2sccc12)c1c(N)n(Cc2ccccc2)c(=O)[nH]c1=O -3.54%
